TAAR1 antag: antagonists of human TAAR1; Q96RJ0; CHO RD-HGA16 TAAR1, Fluo-8 calcium fluorescence, antagonist; inhibition, % at 3 µM; 360,000 tested, 1.5% active;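 active = inhibition above a per-plate cutoff, the mean inhibition of test compounds on that plate plus 3 SD, cut at about 49% in these data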;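 also: 0% = DMSO plus EC80 beta-PEA response and 100% = DMSO alone without agonist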
Target sequence (Q96RJ0 whole entry, looked up): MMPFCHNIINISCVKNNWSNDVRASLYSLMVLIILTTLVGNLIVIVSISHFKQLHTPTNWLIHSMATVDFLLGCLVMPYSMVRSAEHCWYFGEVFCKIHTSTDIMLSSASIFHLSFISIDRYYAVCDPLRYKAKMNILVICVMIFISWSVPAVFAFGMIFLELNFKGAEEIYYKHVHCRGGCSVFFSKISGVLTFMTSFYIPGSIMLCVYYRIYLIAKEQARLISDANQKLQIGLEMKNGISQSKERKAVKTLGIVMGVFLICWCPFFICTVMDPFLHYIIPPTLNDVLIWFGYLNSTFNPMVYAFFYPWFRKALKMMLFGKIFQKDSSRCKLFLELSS
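test system = CHO RD-HGA16 cells bearing hTAAR1 | replication = singlicate | controls = DMSO-only wells and EC80 β-PEA-stimulated wells | reagent = EC80 β-phenethylamine stimulus | read-out basis = percent inhibition of PEA-evoked calcium signal, max/basal emission ratio | schedule = seeding 17-24 h prior, 75-min 37 °C, 30-min RT dye loading | signal = kinetic Fluo-8 calcium fluorescence measurement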
OXTR agonist: agonists of human oxytocin receptor; 320,000 tested, 0.32% active; activation, % at 3 µM; P30559; CHO-OTR cells, Fluo-8 calcium fluorescence; normalized: DMSO 0%, oxytocin 100%; AID 2435;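 active = activation above the mean of all tested compounds plus 3 SD, cutoff set per screening run, cut at about 20% in these data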;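 also: peak over basal fluorescence ratio from a 100 s FLIPR kinetic read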
TAAR1 ag: agonists of human TAAR1; Q96RJ0; CHO RD-HGA16 TAAR1, Fluo-8 calcium fluorescence; vehicle wells 0%, saturating PEA agonist 100%; activation, % at 3 µM; 360,000 tested, 0.99% active; AID 624467;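 active = activation above the mean activation of all test compounds in the run plus 3 SD, cut at about 38% in these data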
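test system = CHO RD-HGA16 cells carrying human TAAR1 plus Gα16 | schedule = 17-24 h seeding, 75 min 37 °C dye, 30 min RT | compound dosing = 3 µM single concentration | control set = DMSO and PEA EC100 | replicates = n 1 | signal = Fluo-8 fluorescence, 5 s baseline then 140 s kinetic read | measure = percent activation vs PEA EC100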
OXTR potentiator: human OXTR potentiation; P30559; CHO-OTR cells, Fluo-8 calcium fluorescence, potentiator mode; 0% = oxytocin EC15, 100% = EC100; activation, % at 3 µM; 320,000 tested, 0.061% active;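 active = activation above that plate's cutoff, the mean activation of tested compounds plus 3 SD, cut at about 6.6% in these data, passing the limit was not always enough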;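 also: 100% uses oxytocin at 75 nM as the full agonist control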
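test system = CHO-OTR cells, human receptor | compound = single-point 3.0 µM | schedule = 6 min compound pre-incubation at room temperature, 100 s kinetic read | signal = Fluo-8 no-wash calcium dye fluorescence, excitation 470-495 nm, emission 515-575 nm | repeats = single well per compound, singlicate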
V1aR counter: counter-screen for oxytocin receptor agonists: human V1a receptor agonists; 320,000 tested, 0.25% active; CHO-V1R cells, Fluo-8 calcium fluorescence, agonist mode; 0% DMSO, 100% 3 nM vasopressin; P37288; AID 2797; activation, % at 3 µM;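 active = activation above the mean activation of all tested compounds plus 3 SD, per screening run, cut at about 20% in these data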;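 also: signal is peak over basal fluorescence ratio across a 100 second FLIPR read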
TAAR1 ag confirm: confirmation of human TAAR1 agonists | 2,400 tested, 82% active | activation, % at 3 µM | CHO RD-HGA16 TAAR1, Fluo-8 calcium fluorescence; scaled: DMSO 0%, maximal phenethylamine 100% | shares compounds with TAAR1 ag;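 active = activation above a cutoff set at the run's mean compound activation plus 3 SD, cut at about 39% in these data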
Ga16 nonsel ag: nonselective agonist in parental cells, TAAR1 agonist counter-screen; activation, % at 3 µM; AID 651787; CHO-Ga16 parental, Fluo-8 calcium fluorescence; normalized to maximal ATP response, DMSO zero; 2,400 tested, 50% active; shares compounds with TAAR1 ag;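 active = activation above the run cutoff, the mean activation over all tested wells plus 3 SD, cut at about 12% in these data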;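 also: 0% = DMSO wells and 100% = maximal ATP response on the peak over basal ratio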
TAAR1 desensitize: TAAR1 response desensitization, agonist counter-screen; inhibition, % at 3 µM; shares compounds with TAAR1 ag; 2,400 tested, 46% active; AID 651951; CHO RD-HGA16 hTAAR1, Fluo-8 calcium, beta-PEA response inhibition;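 active = inhibition above the run cutoff, the mean inhibition of all test compounds plus 3 SD, cut at about 49% in these data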;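 also: beta-PEA stimulus applied at its EC80; loss of beta-PEA calcium signal after compound pretreatment read as receptor desensitization; 0% = DMSO with beta-PEA at EC80 and 100% = DMSO alone without agonist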
Ga16 antag count: counter-screen for TAAR1 agonists: nonselective Ga16 antagonists. shares compounds with TAAR1 ag. CHO-Ga16 ATP-induced calcium, Fluo-8 fluorescence. inhibition, % at 3 µM. 2,400 tested, 39% active. AID 651952;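 active = inhibition above the plate's mean compound inhibition plus 3 SD, computed per plate, cut at about 22% in these data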;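 also: 0% = EC80 ATP with DMSO and 100% = DMSO wells without ATP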
* marks the source's active call; other numbers are inactive results; nt = not tested or not shown. The list is not random: actives were taken first. Their share in the collection is about 2.3%.

SMILES	TAAR1 antag	OXTR agonist	TAAR1 ag	OXTR potentiator	V1aR counter	TAAR1 ag confirm	Ga16 nonsel ag	TAAR1 desensitize	Ga16 antag count
O=C(NCC(c1ccco1)N1CCc2ccccc2C1)c1ccc(F)cc1 (centres undefined)	-18	-2	46*	-14	-1	19	1	1	11
CC(C)C[C@H]1CN=C(Nc2ccccc2)N1CCCC1CCCC1	2	9	57*	-6	3	74*	36*	26	24*
COc1ccc(-n2nc(C(=O)NCC(=O)N3CCOCC3)c3ccccc3c2=O)cc1Cl	14	0	8	-7	2	nt	nt	nt	nt
Cc1ccccc1CCNC(=O)Cn1nc(C)c2c(C)n(-c3ccccc3)nc2c1=O	-20	-2	50*	-5	0	53*	6	4	4
O=C(C(=O)N1CCN(c2cccc(Cl)c2)CC1)c1c[nH]c2ccccc12	0	2	2	-11	2	nt	nt	nt	nt
CC(=O)Nc1cc2c3ccccc3n(C)c2cc1[N+](=O)[O-]	0	nt	-2	nt	nt	nt	nt	nt	nt
COc1ccccc1NC(=O)/C(=C\c1cccs1)NC(=O)c1ccco1	-7	1	3	3	2	nt	nt	nt	nt
O=C(COC(=O)c1ccc(O)cc1)Nc1ccc(OC(F)F)cc1	3	12	66*	-19	13	49*	7	29	16
CCOC(=O)C(=NCC1CCCO1)NNc1cc(Cl)ccc1Cl (centres undefined)	-14	0	2	-4	-1	nt	nt	nt	nt
O=C1c2cccc3c(O)ccc(c23)C(=O)N1Cc1ccccc1	107*	302*	367*	-22	345*	115*	179*	82*	88*
CCOCc1nnc(NC(=O)C2c3ccccc3Oc3ccccc32)s1	23	30*	77*	-11	22*	91*	54*	49*	37*
Cc1ccc(C)c(NC(=S)N(C)CCc2ccccn2)c1	-9	0	45*	-4	0	39*	0	-2	-1
COc1ccc(CN2C(=O)C(C)Nc3ncnc(N4CCN(c5ccccn5)CC4)c32)cc1 (centres undefined)	17	1	17	0	1	nt	nt	nt	nt
Cc1cccc(NS(=O)(=O)c2ccc(C3CCCCC3)cc2)c1	55*	3	59*	-21	3	38*	8	48	37*
CCOC(=O)c1c(NC(=O)CN2C(=O)NC(C)(c3ccc(OC(F)F)cc3)C2=O)sc(C)c1C (centres undefined)	53*	27*	87*	-11	20*	98*	42*	86*	51*
CC(=O)c1ccc(NC(=O)N2CCc3ccccc3C2)cc1	21	-1	14	-19	0	nt	nt	nt	nt
CCOC(=O)c1cn(Cc2ccccc2)c2cc(C)nn2c1=O	-8	0	3	-9	0	nt	nt	nt	nt
CCOC(=O)C1=C(COC(=O)/C=C/c2ccc(OC)cc2)NC(=O)NC1C (centres undefined)	43	nt	13	nt	nt	nt	nt	nt	nt
CCOc1ccc(NS(=O)(=O)c2ccc(NC(=S)NC(C)=O)cc2)cc1	22	29*	85*	-14	27*	75*	48*	53*	33*
Nc1nc(N)c(N=Nc2ccc(SCC(=O)O)cc2)c(=O)[nH]1	-14	1	2	1	1	nt	nt	nt	nt
Clc1ccc(Cn2ncc3c(NCc4ccccc4)ncnc32)cc1	6	3	53*	-19	5	51*	38*	49	30*

Assay outcomes from PubChem.
